The text below walks through data of ChEMBL document CHEMBL1123363, “(5-Amino-1,3-dimethyl-1H-pyrazol-4-yl)(2-fluorophenyl)methanones . A series of novel potential antipsychotic agents” (J Med Chem, 1986).

This test relates to Mus musculus. Put plainly: Effective dose required for inhibition of locomotion/ataxia in mice administered intraperitoneally. In kind it is functional. The following applies: ip. In short, it runs like this: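 Male Swiss–Webster mice (20–30 g, unfasted), nine per dose in groups of three, dosed ip in 0.2% methocel (dose as parent compound) 1 h before testing. Ataxia was scored first on an inverted screen over 60 s as % of mice falling. […] ED50 from at least three doses.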

For orientation: ED50 means the dose that gives a 50% effect, or the effect in half of the subjects. A lower ED50 goes with greater potency. `Cc1nn(C)c(N)c1C(=O)c1ccccc1F` displayed an ED50 of 8 mg/kg.
